# PubChem BioAssay AID373 (The Scripps Research Institute Molecular Screening Center, 2006)
# Screen size: about 60,000 compounds; about 60 (0.1%) were called active. Many of the other results were omitted from the sample, so actives are more common in it than they were. A number with no mark means an inactive call.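 The calls were made as follows: active = activation above the screen-wide mean plus 3 SD (cut at about 4.5% in these data, passing the limit was not always enough); inactive = the rest, inconclusive results apart.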
# Target: Sphingosine 1-phosphate receptor 3 (Homo sapiens) (UniProt Q99500)
# Test: human S1P3 receptor agonists, primary screen, cell-based, primary and confirmation, NFAT-BLA reporter (AID 373)
# Conditions: S1P3 NFAT-BLA reporter cells, agonism, FRET ratio, at 4.5 µM, active compounds read high, relative to 1 µM S1P, basal subtracted
# In short: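 Assay system: CHO cells stably expressing human S1P3, Gα16 and NFAT-β-lactamase reporter. Timing: overnight plating, 4 h compound 37 °C, 2 h substrate RT. Signal: β-lactamase FRET emission ratio 460/535 nm. Measure: percent activation versus median 1 µM S1P response, basal-subtracted, per plate. Repeats: primary screen single test, confirmation screen in triplicate.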
# Sequence of Sphingosine 1-phosphate receptor 3 (Homo sapiens) (Q99500 whole entry, looked up): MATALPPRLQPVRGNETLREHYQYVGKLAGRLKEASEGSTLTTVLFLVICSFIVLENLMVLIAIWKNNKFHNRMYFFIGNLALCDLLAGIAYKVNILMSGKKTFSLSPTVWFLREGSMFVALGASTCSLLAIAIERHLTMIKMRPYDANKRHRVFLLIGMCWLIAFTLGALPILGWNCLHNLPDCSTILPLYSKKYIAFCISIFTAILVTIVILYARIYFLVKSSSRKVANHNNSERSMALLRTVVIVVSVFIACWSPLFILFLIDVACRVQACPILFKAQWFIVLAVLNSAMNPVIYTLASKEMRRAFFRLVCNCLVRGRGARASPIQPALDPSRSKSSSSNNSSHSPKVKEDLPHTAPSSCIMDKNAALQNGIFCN
row,Compound,activation [%]
1,CCOC(=O)c1cc(-c2nnc(-c3cc(OC)c(OC)c(OC)c3)o2)c(C)nc1C,-1.5
2,CCOC(=O)c1c(C(C#N)C#N)cc(C)nc1C,-3.8
3,O=C(Cn1nnc(-c2ccccc2)n1)NCc1ccccc1,-0.5
4,Cc1cc(C)nc(SCc2nnc(SCC(=O)Nc3ncc(C)s3)n2Cc2ccco2)n1,0
5,CCn1ncc(C2=NOC(C(=O)Nc3ccccc3C(=O)OC)C2)c1C (stereo not drawn),-0.6
6,CC1Cc2cc(/C(O)=C3\C(=O)C(=O)N(CCN4CCOCC4)C3c3ccccc3F)ccc2O1 (stereo not drawn),0.5
7,CC1CN(C(=O)CN2C(=O)NC(C)(c3ccccc3)C2=O)CC(C)O1 (stereo not drawn),1.6
8,O=C1NC(Nc2nc3ccccc3s2)(C(F)(F)F)C(=O)N1C1CCCCC1 (stereo not drawn),-0.5
9,Cc1nc(SCC(=O)Nc2cc(C)on2)c2c3c(sc2n1)CCCC3,-0.8
10,CCOc1ccc(NC(=O)N(CCC(C)C)C(C)c2ccco2)cc1 (stereo not drawn),-0.3
11,Cc1cc(=O)n(C)c(=O)n1CCCNc1ccccc1,-0.2
12,CCOc1ccc(CNC(=O)C2CC(=O)N(C3CCCC3)C2)cc1OC (stereo not drawn),0.9
13,O=C1CCC(Cc2ccccc2)N1 (stereo not drawn),0.3
14,CCCCOc1ccc(-c2nnc(-c3ccco3)o2)cc1,-0.5
15,COC(=O)N1CN(C(=O)OC)CN(C(=O)OC)C1,-0.2
16,COC(=O)CN(c1nc(C)c(Cl)c(OC)n1)S(=O)(=O)c1ccc(C)cc1,-1.1
17,O=C(O)c1ccc(NS(=O)(=O)c2cccc3nsnc23)cc1,-0.5
18,Cn1c(=O)[nH]c(=O)c2c1nc(Br)n2CCCCSc1nc2ccccc2o1,-1.6
19,O=C(NCCN1CCOCC1)c1ccc2c(c1)ncn2C1CCCC1,-0.2
20,COc1cccc(OCC(=O)Nc2ccccc2C(N)=O)c1,-1.1
21,CCOC(=O)N1CCN(C(=O)c2cc3c(-c4ccc(Cl)cc4)nn(C)c3s2)CC1,-1.5
22,Cc1cc(C)c2nc(SCCC#N)nc(C)c2c1,-0.8
23,c1cc(-c2nn[nH]n2)ccc1CN1CCCCC1,-0.2
24,N#CC(C(N)=O)=C1CCC2(CC1)OCCCCO2,-0.6
25,CC(CNC(=O)c1ccc(Br)o1)NC(=O)c1ccc(Br)o1 (stereo not drawn),-0.8
26,Cc1ccc(OCC(=O)Nc2ccc(-c3nc4ncccc4o3)cc2)cc1,0.4
27,O=c1c2ccccc2[nH]c(=S)n1CCN1CCC(=C(c2ccc(F)cc2)c2ccc(F)cc2)CC1,-2.2

row,Compound,activation [%]
1,Cc1cc(NC(=O)CCC(=O)N(c2ccccc2)C(C(=O)NC2CCCC2)c2ccncc2)no1 (stereo not drawn),-0.2
2,O=C(OCCO)c1cc(Cl)c(C(=O)OCCO)cc1Cl,-1.2
3,Cc1cccc(NC(=O)C2CCN(S(=O)(=O)c3cccc4cccnc34)CC2)c1,-0.2
4,CN(C)c1ccnc2sc3c(=O)n(Cc4ccccc4)cnc3c12,-1.9
5,CCN1C(=O)/C(=C2\SC(N3CCCCC3)=NC2=O)c2ccccc21,-0.5
6,COc1ccc2c(c1OC)C(=O)OC2c1c(O)nc(SC)n(-c2ccccc2)c1=O (stereo not drawn),-2.9
7,CCc1nnc(NC(=O)c2cccs2)s1,0.7
8,COc1ccc(C(=O)N(CCN2CCOCC2)CC(=O)NC2CCCC2)cc1OC,0.6
9,CCn1c(=O)cc(O)c2ccccc21,0.7
10,CCOC(=O)C1=C(C)N=c2s/c(=C\C(=O)OC)c(=O)n2C1c1ccc(OC)cc1 (stereo not drawn),-0.8
11,O=C(CCc1ccccc1)Nc1cccc(-c2nnc(-c3ccco3)o2)c1,-0.9
12,CCc1cc(=O)oc2cc(C)cc(OC(C)C(=O)O)c12 (stereo not drawn),-0.4
13,COc1ccc(Cn2nnc3c(=O)[nH]c(C4CCN(C(=O)c5ccccc5Cl)CC4)nc32)cc1,-0.1
14,COc1ccc(N2C(=O)C3CCCN3C2c2cccc(OC)c2)cc1 (stereo not drawn),-0.5
15,Cc1ccc(C(=O)Nc2nnc(-c3cccs3)s2)cc1C,-0.6
16,COc1ccccc1NC(=O)CN1CCN(S(=O)(=O)c2ccc(Br)cc2)CC1,-0.8
17,Cc1ccc(C(C(=O)NCc2ccco2)N(CC2CCCO2)C(=O)Cn2nnc3ccccc32)cc1 (stereo not drawn),-0.7
18,CC1CCN(Cc2nc3c(c(=O)n(C)c(=O)n3C)n2Cc2cccc3ccccc23)CC1,-0.5
19,COC(=O)Cn1c(=NC(=O)CSCC(=O)Nc2cc(C)on2)sc2ccccc21,-0.5
20,COC(=O)c1c(-c2ccc(C)cc2)csc1N,-0.4
21,CCOC(=O)N1CCN(CC(=O)c2ccc3c(c2)CCN3)CC1,0
22,CC(C)(C)c1ccc(NC(=O)NCc2ccco2)cc1,-0.2
23,CC(=O)CCS(=O)(=O)c1ccc(C)c(C)c1,-3
24,COC(=O)c1ccc(CSc2nncn2C)cc1,-1.1
25,CCn1cc(C(=O)NCC2CCCO2)c(=O)c2cc(S(=O)(=O)N3CCCCC3)ccc21 (stereo not drawn),-0.3
26,O=c1oc2c(CN3CCCCC3)c(O)ccc2c2c1CCCCC2,-1
